The text below walks through data of ChEMBL document CHEMBL4004835, “Discovery of Novel Disruptor of Silencing Telomeric 1-Like (DOT1L) Inhibitors using a Target-Specific Scoring Function for the (S)-Adenosyl-l-methionine (SAM)-Dependent Methyltransferase Family” (J Med Chem, 2017).

A value given as a limit tells only on which side of the number the result lay.

The test system of one assay is K562. The assay can be described thus: Cytotoxicity against human K562 cells assessed as reduction in cell viability after 72 hrs by alamar blue assay. Particulars: K562, 72 h. The assay is classed as functional, cell-based. The essentials:
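Cells cultured in RPMI 1640 with 10% FBS and 1% penicillin/streptomycin, treated with a range of concentrations or equal DMSO, 37 °C, 5% CO2, 72 h. Viability read by alamar blue (ex 544/em 590 nm); percent proliferation and IC50 curve fitted.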

The test system of assay [1] is MV4-11. Description: Induction of apoptosis in human MV4-11 cells assessed as necrotic cells at 50 uM after 72 hrs by annexin V/FITC and propidium iodide staining-based flow cytometric analysis (reference value: 0.04 %). Format: functional.
The subject of assay [2] is MV4-11. Description: Induction of apoptosis in human MV4-11 cells assessed as late apoptotic cells at 50 uM after 72 hrs by annexin V/FITC and propidium iodide staining-based flow cytometric analysis (reference value: 4.02 %). The assay is classed as functional. (In general: In flow cytometry, cells or beads pass a laser one at a time.)
The test system of assay [3] is MV4-11. Description: Induction of cell cycle arrest in human MV4-11 cells assessed as accumulation at G2 phase at 12.5 uM after 48 hrs by propidium iodide/RNase-staining based flow cytometric analysis (reference value: 7.44 %). The assay is classed as functional. The essentials: (§1)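 MV4-11 cells (2 × 10^6) seeded in 12-well dishes, treated with different concentrations for 48 h, processed with a PI/RNase staining kit and analysed for cell-cycle distribution by FACSCalibur flow cytometry.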

Assay [4] relates to MV4-11. The assay can be described thus: Induction of apoptosis in human MV4-11 cells assessed as late apoptotic cells at 6.25 uM after 72 hrs by annexin V/FITC and propidium iodide staining-based flow cytometric analysis (reference value: 4.02 %). Format: functional.
The subject of assay [5] is MV4-11. Description: Induction of cell cycle arrest in human MV4-11 cells assessed as accumulation at S phase at 12.5 uM after 48 hrs by propidium iodide/RNase-staining based flow cytometric analysis (reference value: 24.40 %). The assay is classed as functional. In a few lines: as §1
Assay [6] has as its target T1, Histone-lysine N-methyltransferase, H3 lysine-79 specific (Homo sapiens, UniProt Q8TEK3). The assay can be described thus: Inhibition of N-terminal 6His-tagged human DOT1L (1 to 416 residues) expressed in Escherichia coli BL21(DE3) at preincubated for 15 mins followed by [3H]-SAM addition measured after 120 mins by radioactive methylation assay. The essentials: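 DOT1L and compound preincubated 15 min at room temperature; oligonucleosome and 3H-SAM added; reaction 120 min at room temperature, stopped with cold SAM; transferred to 0.5% PEI-pretreated filter plate, washed 3× with water, read by liquid scintillation counting.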

Assay [7] has as its system MV4-11. Description: Induction of cell cycle arrest in human MV4-11 cells assessed as accumulation at S phase at 6.25 uM after 48 hrs by propidium iodide/RNase-staining based flow cytometric analysis (reference value: 24.40 %). The assay is classed as functional. The essentials:
as §1

Assay [8] has as its target T1, Histone-lysine N-methyltransferase, H3 lysine-79 specific. The assay can be described thus: Binding affinity to human N-terminal 6His-tagged DOT1L (1 to 416 residues) expressed in Escherichia coli BL21(DE3) after 150 secs by SPR-based binding assay.
The test system of assay [9] is MV4-11. The assay can be described thus: Induction of cell cycle arrest in human MV4-11 cells assessed as accumulation at S phase at 50 uM after 48 hrs by propidium iodide/RNase-staining based flow cytometric analysis (reference value: 24.40 %). Format: functional. In a few lines: as §1
In assay [10] the target is Histone-lysine N-methyltransferase, H3 lysine-36 specific (Homo sapiens) (UniProt Q96L73). The assay can be described thus: Inhibition of NSD1 (unknown origin) at 50 and 100 uM preincubated for 15 mins followed by substrate and [3H]-SAM addition after 120 mins by MicroBeta counting. In a few lines:
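In modified Tris buffer, enzyme incubated 15 min at room temperature, then substrate and [3H]SAM added; stopped at 120 min with cold SAM; transferred to a 0.5% PEI-pretreated GF/B plate, washed 3× with water, read by MicroBeta.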

Assay [11] has as its system MV4-11. The assay can be described thus: Induction of apoptosis in human MV4-11 cells assessed as early apoptotic cells at 50 uM after 72 hrs by annexin V/FITC and propidium iodide staining-based flow cytometric analysis (reference value: 5.66 %). The assay is classed as functional.
Assay [12] has as its system MV4-11. The assay can be described thus: Induction of apoptosis in human MV4-11 cells assessed as late apoptotic cells at 25 uM after 72 hrs by annexin V/FITC and propidium iodide staining-based flow cytometric analysis (reference value: 4.02 %). Format: functional.
Assay [13] deals with MV4-11. Description: Induction of cell cycle arrest in human MV4-11 cells assessed as accumulation at G1 phase at 25 uM after 48 hrs by propidium iodide/RNase-staining based flow cytometric analysis (reference value: 68.16 %). Format: functional. The essentials: as §1
The test system of assay [14] is MV4-11. Description: Induction of cell cycle arrest in human MV4-11 cells assessed as accumulation at S phase at 25 uM after 48 hrs by propidium iodide/RNase-staining based flow cytometric analysis (reference value: 24.40 %). The assay is classed as functional. In a few lines: as §1
Assay [15] deals with MV4-11. Description: Induction of apoptosis in human MV4-11 cells assessed as viable cells at 25 uM after 72 hrs by annexin V/FITC and propidium iodide staining-based flow cytometric analysis (reference value: 90.3 %). Particulars: MV4-11, 72 h, read-out: Activity. Format: functional.
Assay [16] deals with MV4-11. The assay can be described thus: Induction of cell cycle arrest in human MV4-11 cells assessed as accumulation at G2 phase at 25 uM after 48 hrs by propidium iodide/RNase-staining based flow cytometric analysis (reference value: 7.44 %). Format: functional. In a few lines:
as §1

In assay [17] the test system is MV4-11. The assay can be described thus: Induction of cell cycle arrest in human MV4-11 cells assessed as accumulation at G2 phase at 50 uM after 48 hrs by propidium iodide/RNase-staining based flow cytometric analysis (reference value: 7.44 %). The assay is classed as functional. The essentials: as §1
The target in assay [18] is Histone-lysine N-methyltransferase EZH2 (Homo sapiens) (UniProt Q15910). The assay can be described thus: Inhibition of EZH2 (unknown origin) at 50 and 100 uM preincubated for 15 mins followed by substrate and [3H]-SAM addition for 60 mins in presence of H3K27me peptide measured after 60 mins by liquid scintillation counting method. In a few lines: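 In modified Tris buffer with H3K27me peptide, enzyme preincubated 15 min at room temperature; substrate added to start; stopped with cold SAM; mix on Flashplate at least 60 min at room temperature, washed with water plus 0.1% Tween-20, read by scintillation counting.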
Chain of Histone-lysine N-methyltransferase EZH2 (Homo sapiens) (Q15910 whole entry, looked up): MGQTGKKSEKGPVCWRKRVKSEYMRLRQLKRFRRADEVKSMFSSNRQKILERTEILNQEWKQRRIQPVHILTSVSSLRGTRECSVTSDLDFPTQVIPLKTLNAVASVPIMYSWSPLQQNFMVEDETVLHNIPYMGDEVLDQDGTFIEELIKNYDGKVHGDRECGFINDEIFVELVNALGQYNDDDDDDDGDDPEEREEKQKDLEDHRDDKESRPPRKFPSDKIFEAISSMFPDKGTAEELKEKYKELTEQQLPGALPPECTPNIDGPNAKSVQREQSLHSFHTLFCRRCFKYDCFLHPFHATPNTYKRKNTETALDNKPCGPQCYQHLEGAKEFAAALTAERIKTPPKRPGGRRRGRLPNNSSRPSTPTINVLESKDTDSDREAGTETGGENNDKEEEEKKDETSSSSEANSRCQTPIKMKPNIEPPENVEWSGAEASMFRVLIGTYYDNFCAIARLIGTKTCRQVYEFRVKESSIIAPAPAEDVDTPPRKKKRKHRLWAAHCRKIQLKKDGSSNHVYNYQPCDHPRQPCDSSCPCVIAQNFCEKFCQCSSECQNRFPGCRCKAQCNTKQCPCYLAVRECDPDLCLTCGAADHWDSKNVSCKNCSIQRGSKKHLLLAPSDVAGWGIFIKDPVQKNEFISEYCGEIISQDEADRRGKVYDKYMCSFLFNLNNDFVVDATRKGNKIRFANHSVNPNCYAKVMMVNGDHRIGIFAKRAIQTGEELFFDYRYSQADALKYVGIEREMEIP

Assay [19] has as its target Protein arginine N-methyltransferase 1 (Homo sapiens) (UniProt Q99873). The assay can be described thus: Inhibition of PRMT1 (unknown origin) preincubated for 15 mins followed by biotinylated H3R2 substrate/[…]SAM addition for 60 mins measured after further 60 mins by AlphaLISA assay. In a few lines: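 Enzyme incubated 15 min at room temperature; biotinylated H3R2 peptide (50 nM final) and SAM (300 nM final) added; at 60 min acceptor beads (10 μg/mL final) stop the reaction; after 60 min, donor beads (10 μg/mL final) added, 30 min at room temperature in low light; alpha signal read.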
On the technique in general: Alpha assays give light when donor and acceptor beads are brought close together.

Assay [20] has as its system MV4-11. Description: Induction of cell cycle arrest in human MV4-11 cells assessed as accumulation at G1 phase at 6.25 uM after 48 hrs by propidium iodide/RNase-staining based flow cytometric analysis (reference value: 68.16 %). Format: functional. In a few lines:
as §1

In assay [21] the target is DNA (cytosine-5)-methyltransferase 1 (Homo sapiens) (UniProt P26358). Description: Inhibition of DNMT1 (unknown origin) at 50 and 100 uM preincubated for 15 mins followed by poly(dI-DC) substrate and [3H]-SAM addition after 120 mins by liquid MicroBeta counting. The essentials: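 In modified Tris buffer, enzyme preincubated 15 min at room temperature; poly(dI-dC) substrate and [3H]SAM added; 120 min at 37 °C; reaction transferred to 0.5% PEI-pretreated filter plates, vacuumed, read by MicroBeta; SAH as positive control.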
Chain of DNA (cytosine-5)-methyltransferase 1 (Homo sapiens) (P26358 whole entry): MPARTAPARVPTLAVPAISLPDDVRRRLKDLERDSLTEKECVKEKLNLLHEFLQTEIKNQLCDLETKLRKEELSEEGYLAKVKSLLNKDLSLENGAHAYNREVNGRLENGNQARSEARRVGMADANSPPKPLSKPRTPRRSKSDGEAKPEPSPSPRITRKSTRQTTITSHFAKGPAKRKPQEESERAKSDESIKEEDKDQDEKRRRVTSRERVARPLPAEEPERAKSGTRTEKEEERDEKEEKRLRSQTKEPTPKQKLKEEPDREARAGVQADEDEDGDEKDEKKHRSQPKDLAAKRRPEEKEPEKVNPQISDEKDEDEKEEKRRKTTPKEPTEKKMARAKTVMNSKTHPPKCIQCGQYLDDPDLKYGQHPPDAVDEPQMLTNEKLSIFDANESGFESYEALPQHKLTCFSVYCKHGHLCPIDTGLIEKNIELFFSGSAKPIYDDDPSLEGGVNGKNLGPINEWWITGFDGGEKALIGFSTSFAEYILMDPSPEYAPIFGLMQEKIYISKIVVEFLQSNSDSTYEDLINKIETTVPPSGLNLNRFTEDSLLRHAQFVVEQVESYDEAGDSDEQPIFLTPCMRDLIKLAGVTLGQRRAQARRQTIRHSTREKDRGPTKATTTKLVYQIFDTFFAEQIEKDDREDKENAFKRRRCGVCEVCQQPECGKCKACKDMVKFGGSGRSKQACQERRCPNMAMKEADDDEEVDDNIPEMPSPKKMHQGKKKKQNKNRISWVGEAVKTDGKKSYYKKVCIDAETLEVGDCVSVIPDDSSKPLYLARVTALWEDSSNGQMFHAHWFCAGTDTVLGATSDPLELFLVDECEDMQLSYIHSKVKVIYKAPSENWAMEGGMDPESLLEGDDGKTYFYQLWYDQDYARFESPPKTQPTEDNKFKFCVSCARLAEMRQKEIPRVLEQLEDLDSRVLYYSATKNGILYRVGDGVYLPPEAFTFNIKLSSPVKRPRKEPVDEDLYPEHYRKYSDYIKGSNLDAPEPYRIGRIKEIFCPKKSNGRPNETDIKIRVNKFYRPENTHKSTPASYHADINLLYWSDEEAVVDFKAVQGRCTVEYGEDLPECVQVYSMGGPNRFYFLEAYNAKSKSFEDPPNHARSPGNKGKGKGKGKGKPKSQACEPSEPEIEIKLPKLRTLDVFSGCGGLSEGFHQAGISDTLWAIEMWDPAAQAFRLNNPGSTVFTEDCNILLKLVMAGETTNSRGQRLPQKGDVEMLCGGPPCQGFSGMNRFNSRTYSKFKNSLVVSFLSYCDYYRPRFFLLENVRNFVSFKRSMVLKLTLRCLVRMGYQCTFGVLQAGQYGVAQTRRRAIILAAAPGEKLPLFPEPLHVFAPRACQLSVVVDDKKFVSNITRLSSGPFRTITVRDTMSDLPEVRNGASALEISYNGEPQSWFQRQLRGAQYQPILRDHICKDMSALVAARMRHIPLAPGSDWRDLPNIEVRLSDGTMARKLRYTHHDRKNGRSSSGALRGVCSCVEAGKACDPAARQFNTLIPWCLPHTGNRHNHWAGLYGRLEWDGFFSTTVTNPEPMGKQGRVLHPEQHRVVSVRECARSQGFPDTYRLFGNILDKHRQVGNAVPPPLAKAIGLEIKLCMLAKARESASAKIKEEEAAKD

T1 sequence (Q8TEK3 whole entry, the tested form may be a part): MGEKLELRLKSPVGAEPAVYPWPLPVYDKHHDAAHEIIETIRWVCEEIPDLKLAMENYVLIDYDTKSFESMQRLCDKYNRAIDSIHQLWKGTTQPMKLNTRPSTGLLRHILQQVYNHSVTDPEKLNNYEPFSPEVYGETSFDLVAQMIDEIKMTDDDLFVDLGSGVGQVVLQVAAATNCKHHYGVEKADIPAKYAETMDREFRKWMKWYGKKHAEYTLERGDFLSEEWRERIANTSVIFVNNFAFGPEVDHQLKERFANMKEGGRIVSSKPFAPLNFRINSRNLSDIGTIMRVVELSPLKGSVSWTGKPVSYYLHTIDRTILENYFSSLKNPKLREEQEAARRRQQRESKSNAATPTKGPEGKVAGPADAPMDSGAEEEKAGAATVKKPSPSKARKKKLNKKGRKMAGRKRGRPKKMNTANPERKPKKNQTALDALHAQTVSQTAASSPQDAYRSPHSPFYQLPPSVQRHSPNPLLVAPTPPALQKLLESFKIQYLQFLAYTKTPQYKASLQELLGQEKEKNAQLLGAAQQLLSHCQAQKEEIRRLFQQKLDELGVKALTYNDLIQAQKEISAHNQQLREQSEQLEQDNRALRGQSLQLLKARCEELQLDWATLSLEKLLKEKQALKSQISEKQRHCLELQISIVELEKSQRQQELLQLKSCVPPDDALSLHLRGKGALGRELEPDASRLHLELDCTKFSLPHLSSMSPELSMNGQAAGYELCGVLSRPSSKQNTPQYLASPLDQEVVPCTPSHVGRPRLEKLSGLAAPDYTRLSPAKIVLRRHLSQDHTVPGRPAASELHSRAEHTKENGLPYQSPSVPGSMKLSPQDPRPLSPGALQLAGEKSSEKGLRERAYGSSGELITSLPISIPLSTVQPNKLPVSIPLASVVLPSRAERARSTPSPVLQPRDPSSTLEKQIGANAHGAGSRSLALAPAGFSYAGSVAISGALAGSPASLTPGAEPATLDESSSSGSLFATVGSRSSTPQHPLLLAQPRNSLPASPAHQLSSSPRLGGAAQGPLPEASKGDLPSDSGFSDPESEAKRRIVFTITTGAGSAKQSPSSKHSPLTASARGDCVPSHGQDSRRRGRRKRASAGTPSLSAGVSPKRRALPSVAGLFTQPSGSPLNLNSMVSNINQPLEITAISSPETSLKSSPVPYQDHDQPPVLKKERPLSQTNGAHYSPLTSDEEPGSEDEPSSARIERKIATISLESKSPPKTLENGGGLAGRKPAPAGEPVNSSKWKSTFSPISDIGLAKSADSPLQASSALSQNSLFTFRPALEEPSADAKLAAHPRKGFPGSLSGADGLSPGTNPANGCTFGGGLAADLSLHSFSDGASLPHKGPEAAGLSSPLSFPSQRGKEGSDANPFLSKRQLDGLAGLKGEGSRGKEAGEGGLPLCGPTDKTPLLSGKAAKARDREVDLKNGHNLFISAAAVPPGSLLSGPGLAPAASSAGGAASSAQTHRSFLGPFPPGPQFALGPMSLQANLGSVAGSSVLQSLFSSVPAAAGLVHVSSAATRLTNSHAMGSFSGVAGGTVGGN
Chain of Protein arginine N-methyltransferase 1 (Homo sapiens) (Q99873 whole entry, looked up): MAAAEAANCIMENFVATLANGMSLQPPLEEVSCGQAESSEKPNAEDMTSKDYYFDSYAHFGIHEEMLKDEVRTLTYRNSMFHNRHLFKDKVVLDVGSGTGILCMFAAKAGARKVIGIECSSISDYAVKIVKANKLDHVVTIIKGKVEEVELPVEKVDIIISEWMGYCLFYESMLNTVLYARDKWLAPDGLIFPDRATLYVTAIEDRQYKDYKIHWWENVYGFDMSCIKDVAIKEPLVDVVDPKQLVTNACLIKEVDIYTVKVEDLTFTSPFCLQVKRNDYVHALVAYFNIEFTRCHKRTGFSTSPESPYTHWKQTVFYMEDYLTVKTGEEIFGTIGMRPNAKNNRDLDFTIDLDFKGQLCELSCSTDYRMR

Broadly, the IC50 is the concentration at which inhibition is half-maximal. One may read the Kd as the concentration at which binding is half-saturated. A word on the inhibition: it is the change of the read-out against control, counted positive when it falls. Turning to `Fc1cccc(-c2nn3c(Cn4nnc5ccccc54)nnc3s2)c1`, the values for the IC50 (with K562; in assay [6]) were over 200 µM and 8.29 µM, respectively. In addition, the Activity came to 0.28% with MV4-11 [1]; 40.8% in the assay with MV4-11 [2]; 4.35% in the assay with MV4-11 [3]; 25% with MV4-11 [4]; 25.38% with MV4-11 [5]; 26.56% in the assay with MV4-11 [7]. The Activity in the assay on MV4-11 [9] amounted to 17.76%; in the assay with MV4-11 [11] it was 55.2%; with MV4-11 [12], 33.5%; with MV4-11 [13], 83.18%; with MV4-11 [14] it was 15.82%; in the assay with MV4-11 [16] it was 0.99%. In addition, the Activity in the assay with MV4-11 [17] is given as 0%; in the assay with MV4-11 [20], 67.64%. The Kd in [8] was 17.3 µM. Further, the inhibition in assay [10], in assay [18], in assay [19] and in assay [21] was under 40% in each case. In the assay on MV4-11 [15], the viability at 25 µM worked out at 6.76%.
